The results in this text go back to ChEMBL document CHEMBL1149258, “Synthesis and structure-activity relationships of novel histamine H1 antagonists: indolylpiperidinyl benzoic acid derivatives” (J Med Chem, 2004).

As usually defined, the ED50 is the dose at which the effect has come halfway, by size or by number of responders. Read a low ED50 as greater potency. The half-life is how long it takes for the measured level to halve. The low end stands for rapid decline, the high end for slow decline. Broadly, the IC50 is the concentration needed to halve the response being measured. Read a low IC50 as higher potency. The term inhibition denotes the relative decrease from the control value, in per cent. In general, clearance refers to the rate of elimination divided by the concentration. Low readings indicate a low capacity for elimination, high ones a high capacity for elimination.

The test system of data set [1] is Rattus norvegicus. Briefly: Inhibition of increase in histamine-induced cutaneous vascular permeability in orally dosed Wistar rat model after 4 hrs. Format: functional. The following applies: po. In a few lines: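 Fasted male rats (150-175 g; n=5 per condition) dosed orally in 0.5% methylcellulose/0.1% Tween 80. At 4 h, under light ether, received four intradermal injections of 5 µg histamine, then 0.5% Evans Blue iv. Killed 1 h later. Papule area from maximum and minimum diameters (ellipse); inhibition of papule area; ED50 (mg/kg, po).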

Data set [2] can be described thus: Half life in Wistar rat at 1 mg/kg, iv after 8 hrs. The following applies: in vivo. Format: ADME, organism-based. More on the design: dose 1 mg/kg, route intravenous. In a few lines:
(§1)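 Male Wistar rats, fasted overnight, dosed iv at 1 mg/kg. Blood sampled from 0.1 to 24 h; plasma stored at -20 °C. Levels measured by isocratic HPLC-UV (225 nm) after on-line solid-phase extraction, or by HPLC-MS (ESI+) for one analyte. Parameters from noncompartmental analysis.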

Data set [3] has as its target T1, Adrenergic receptor alpha-1 (Rattus norvegicus, UniProt P15823+P23944+P43140).
T1 sequence (P15823 whole entry): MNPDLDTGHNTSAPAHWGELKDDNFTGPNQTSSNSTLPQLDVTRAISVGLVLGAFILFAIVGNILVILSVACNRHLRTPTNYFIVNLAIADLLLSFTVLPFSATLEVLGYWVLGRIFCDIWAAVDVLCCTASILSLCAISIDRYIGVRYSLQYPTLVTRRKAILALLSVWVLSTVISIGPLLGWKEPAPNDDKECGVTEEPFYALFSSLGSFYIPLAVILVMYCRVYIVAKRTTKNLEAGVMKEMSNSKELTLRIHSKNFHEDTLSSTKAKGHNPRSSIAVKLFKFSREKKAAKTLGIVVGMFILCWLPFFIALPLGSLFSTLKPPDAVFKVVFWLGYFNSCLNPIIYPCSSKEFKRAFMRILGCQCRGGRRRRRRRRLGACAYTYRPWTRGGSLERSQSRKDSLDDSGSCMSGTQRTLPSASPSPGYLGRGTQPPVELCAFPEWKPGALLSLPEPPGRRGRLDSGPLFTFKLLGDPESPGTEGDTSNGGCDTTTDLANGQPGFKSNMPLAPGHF
T1 sequence (P23944 whole entry): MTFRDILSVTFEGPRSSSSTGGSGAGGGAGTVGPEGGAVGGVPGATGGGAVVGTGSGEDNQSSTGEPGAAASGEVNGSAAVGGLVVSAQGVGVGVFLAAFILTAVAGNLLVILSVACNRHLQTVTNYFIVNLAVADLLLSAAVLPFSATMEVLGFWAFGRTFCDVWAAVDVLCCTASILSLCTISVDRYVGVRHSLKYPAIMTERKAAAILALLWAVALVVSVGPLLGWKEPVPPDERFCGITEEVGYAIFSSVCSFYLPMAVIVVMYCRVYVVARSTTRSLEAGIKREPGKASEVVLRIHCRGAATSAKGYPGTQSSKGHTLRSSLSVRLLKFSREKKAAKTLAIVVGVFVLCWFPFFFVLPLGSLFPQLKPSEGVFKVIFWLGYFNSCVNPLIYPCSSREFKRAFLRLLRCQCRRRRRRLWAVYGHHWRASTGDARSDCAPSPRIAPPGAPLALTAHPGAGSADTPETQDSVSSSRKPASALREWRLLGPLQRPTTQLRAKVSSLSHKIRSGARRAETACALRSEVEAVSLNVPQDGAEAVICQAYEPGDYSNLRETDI
T1 sequence (P43140 whole entry): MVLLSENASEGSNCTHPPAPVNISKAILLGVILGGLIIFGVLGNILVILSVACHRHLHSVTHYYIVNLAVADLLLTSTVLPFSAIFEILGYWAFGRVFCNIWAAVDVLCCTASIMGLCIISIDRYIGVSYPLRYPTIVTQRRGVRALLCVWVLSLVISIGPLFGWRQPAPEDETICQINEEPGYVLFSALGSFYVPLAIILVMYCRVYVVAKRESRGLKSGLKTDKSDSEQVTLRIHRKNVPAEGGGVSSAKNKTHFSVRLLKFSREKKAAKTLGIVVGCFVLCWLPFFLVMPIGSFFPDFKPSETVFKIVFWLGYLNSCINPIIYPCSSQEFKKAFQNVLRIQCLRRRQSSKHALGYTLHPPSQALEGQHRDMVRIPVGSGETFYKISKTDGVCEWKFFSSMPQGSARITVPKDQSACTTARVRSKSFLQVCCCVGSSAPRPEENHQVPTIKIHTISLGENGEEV
Briefly: Displacement of [3H]prazosin from adrenergic alpha-1 receptor in rat brain membranes. Format: cell membranes. In a few lines:
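Rat brain membranes (340 µg protein/mL) with 0.25 nM [3H]-prazosin in 50 mM Tris-HCl pH 7.7, room temperature, 60 min, filtration. Nonspecific binding with 100 µM prazosin. Several concentrations run in duplicate; IC50 by nonlinear regression.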
For orientation: Displacement assays read how much labelled ligand stays bound in the presence of the test substance.

In data set [4] the target is CYP3A4 (Homo sapiens, UniProt P08684). Nature of the data set: Inhibition of CYP3A4 in human microsomes at 25 uM. The format is ADME, Microsome.
Data set [5] relates to Cavia porcellus. Nature of the data set: Effect on QT interval prolongation in Dunkin-Hartley guinea pigs at 30 mg/kg, iv. More on the design: dose 30 mg/kg. Format: functional, organism-based. In a few lines:
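Male guinea pigs (500-600 g), urethane 1.5 g/kg anaesthesia, ventilated (10 mL/kg, 60 cycles/min). Stabilised at least 30 min, then 3-min jugular iv perfusion at 3, 10 and 30 mg/kg. Surface ECG recorded at end of perfusion and at 15, 30, 45 and 60 min. QTc by Bazett; change in ms from baseline. Vehicle-only controls.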

Data set [6] deals with Rattus norvegicus. Briefly: Inhibition of increase in histamine-induced cutaneous vascular permeability in orally dosed Wistar rat model after 8 hrs. The format is functional. The following applies: po. The method in brief:
(§2)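 Male Wistar rats (150-175 g), fasted, dosed orally in 0.5% methylcellulose/0.1% Tween 80 (10 mL/kg), n=5. At 1 or 8 h after dosing, four intradermal injections of 5 µg histamine were given, plus iv 0.5% Evans Blue. Papule area (ellipse) measured 1 h later. ED50 in mg/kg po.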

The target in data set [7] is Histamine H1 receptor (Mus musculus) (UniProt P70174). Briefly: Ex vivo displacement of [3H]mepyramine from brain histamine H1 receptor in orally dosed Swiss Albino mouse. The format is functional, organism-based. The method in brief: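 Overnight-fasted male mice (20-25 g) dosed orally at several doses (0.5% methylcellulose/0.1% Tween 80, 10 mL/kg), killed 90 min later. Whole brain homogenised in ice-cold 0.05 M Na+/K+ phosphate pH 7.4; aliquots incubated in triplicate with 2 nM final [3H]-mepyramine, 40 min at 30 °C, then filtered. Nonspecific binding from 30 mg/kg po D-chlorpheniramine; total binding from vehicle. Three animals per dose; ED50 reported.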

Data set [8] can be described thus: Volume of distribution at steady state in Wistar rat at 1 mg/kg, iv after 8 hrs. Format: ADME, organism-based. More on the design: dose 1 mg/kg, route intravenous. Particulars: in vivo, read-out: Vss. The method in brief:
as §1

Data set [9] in a line: Clearance in Wistar rat at 1 mg/kg, iv after 8 hrs. The format is ADME, organism-based. More on the design: dose 1 mg/kg, route intravenous. Particulars: in vivo. In a few lines: as §1
For data set [10], the system named is Rattus norvegicus. Nature of the data set: Inhibition of increase in histamine-induced cutaneous vascular permeability in orally dosed Wistar rat model after 1 hrs. The format is functional. The following applies: po. The method in brief: as §2
Data set [11] has as its system Cavia porcellus. Nature of the data set: Effect on QT interval prolongation in Dunkin-Hartley guinea pigs at 3 mg/kg, iv. Format: functional, organism-based. More on the design: dose 3 mg/kg.
For data set [12], the target named is Histamine H1 receptor (Cavia porcellus, UniProt P31389). Briefly: Displacement of [3H]mepyramine from histamine H1 receptor in guinea pig cerebellum membranes. The format is cell membranes, Membrane. In a few lines: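 Guinea pig cerebellum membranes (160 µg/mL) incubated with 0.7 nM [3H]-mepyramine at 30 °C for 30 min, 0.5 mL final volume, ended by filtration. Nonspecific binding with 10 µM promethazine. At least six concentrations in duplicate; IC50 by nonlinear regression. Compound stocks 10^-2 M in DMSO, diluted in 50% DMSO.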

Calls of active or inactive are those of the source. Unless noted, the rule behind the calls is not given here.

Histamine H1 receptor (Mus musculus), sequence (P70174 whole entry): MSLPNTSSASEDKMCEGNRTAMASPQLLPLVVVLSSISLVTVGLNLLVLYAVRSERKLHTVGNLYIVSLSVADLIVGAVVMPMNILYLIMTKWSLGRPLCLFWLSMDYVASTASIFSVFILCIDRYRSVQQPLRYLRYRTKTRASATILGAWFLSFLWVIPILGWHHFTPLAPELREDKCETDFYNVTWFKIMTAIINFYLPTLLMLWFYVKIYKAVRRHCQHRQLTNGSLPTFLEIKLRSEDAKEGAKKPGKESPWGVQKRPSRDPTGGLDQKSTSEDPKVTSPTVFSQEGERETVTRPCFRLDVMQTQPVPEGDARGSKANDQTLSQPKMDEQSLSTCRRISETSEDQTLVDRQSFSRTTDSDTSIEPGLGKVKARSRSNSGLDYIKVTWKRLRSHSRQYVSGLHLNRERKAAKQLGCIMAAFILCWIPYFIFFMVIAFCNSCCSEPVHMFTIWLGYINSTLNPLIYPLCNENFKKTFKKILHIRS
CYP3A4, sequence (P08684 whole entry): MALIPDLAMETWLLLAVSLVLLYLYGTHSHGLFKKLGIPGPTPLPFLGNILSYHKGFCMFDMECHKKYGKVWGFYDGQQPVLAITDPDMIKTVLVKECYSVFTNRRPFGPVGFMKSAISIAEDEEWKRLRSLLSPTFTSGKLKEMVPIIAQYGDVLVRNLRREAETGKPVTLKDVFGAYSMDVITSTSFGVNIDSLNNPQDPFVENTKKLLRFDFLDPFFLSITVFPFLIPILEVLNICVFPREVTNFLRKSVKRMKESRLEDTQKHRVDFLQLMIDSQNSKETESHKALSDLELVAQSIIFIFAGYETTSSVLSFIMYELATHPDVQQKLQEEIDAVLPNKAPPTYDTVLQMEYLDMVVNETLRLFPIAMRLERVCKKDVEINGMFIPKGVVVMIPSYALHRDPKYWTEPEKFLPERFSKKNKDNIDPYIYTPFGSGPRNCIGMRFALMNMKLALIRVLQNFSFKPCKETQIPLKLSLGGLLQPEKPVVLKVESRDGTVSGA
Histamine H1 receptor, sequence (P31389 whole entry): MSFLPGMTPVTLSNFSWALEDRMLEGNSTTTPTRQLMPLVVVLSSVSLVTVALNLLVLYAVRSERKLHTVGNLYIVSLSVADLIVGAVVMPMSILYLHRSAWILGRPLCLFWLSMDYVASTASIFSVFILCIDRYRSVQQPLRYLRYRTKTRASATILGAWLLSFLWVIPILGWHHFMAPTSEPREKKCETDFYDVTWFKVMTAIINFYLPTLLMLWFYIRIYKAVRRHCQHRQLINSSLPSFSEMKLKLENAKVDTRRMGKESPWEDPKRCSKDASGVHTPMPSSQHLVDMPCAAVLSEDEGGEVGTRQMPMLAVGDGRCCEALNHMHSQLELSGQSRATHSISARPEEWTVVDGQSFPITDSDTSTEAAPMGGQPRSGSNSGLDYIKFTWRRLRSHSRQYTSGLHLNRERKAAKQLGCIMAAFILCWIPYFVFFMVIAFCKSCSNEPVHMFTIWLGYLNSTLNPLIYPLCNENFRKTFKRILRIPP

For the molecule `COCCn1cc(C2CCN(Cc3ccc(OC)c(C(=O)O)c3)CC2)c2ccccc21`, the ED50 in [1] was 0.05 mg/kg; in data set [6], 0.14 mg/kg (antagonist); in data set [7] it was 9.5 mg/kg; in [10] it was 0.03 mg/kg. In data set [2], this molecule showed a half-life of 3.9 h. Also, the IC50 in data set [3] was over 10 µM. Besides, the inhibition at 25 µM in data set [4] is -9%. Further, the outcome in data set [5] was inactive. In addition, the Vd in [8] worked out at 0.6 L/kg. Moreover, the clearance in data set [9] was 3.33 mL/min/kg.
As to `O=C(O)COCCN1CCN(C(c2ccccc2)c2ccc(Cl)cc2)CC1` (configuration not stated), in data set [11], the outcome was inactive.
With `COCCn1cc(C2CCN(CCOc3ccccc3C(=O)O)CC2)c2ccc(F)cc21`, the IC50 in data set [12] is 0.14 µM (antagonist); in data set [3] it was over 10 µM. The ED50 in data set [1] is 0.29 mg/kg; in data set [6], 0.13 mg/kg (antagonist); in [7], 40 mg/kg; in data set [10] it was 0.16 mg/kg. Further, the half-life in data set [2] is 3.4 h. For the same molecule, in data set [4], the inhibition at 25 µM amounted to 15%. Moreover, the outcome in data set [5] was inactive. The Vd in data set [8] is 0.3 L/kg. Besides, the clearance in data set [9] is 1.67 mL/min/kg.
